From article PMC3882305 (The Pediatric Infectious Disease Journal, 2013)
Like-named read-outs stand apart in the source and are kept apart here. Blank lines part the entries; values can stand above or below the compound they belong to.

What was measured:
[1] = Steady-state plasma APV/RTV/FPV pharmacokinetics in HIV-1-infected children; type: in vivo
In short: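 Dosing used FPV 50 mg/mL oral suspension or 700 mg tablets (≥39 kg), with RTV 80 mg/mL solution or 100 mg capsules (≥33 kg). At week 2, intensive sampling was taken at 0, 1, 2, 4, 6, 8 and 12 h postdose, plus predose samples every 4–12 weeks. Noncompartmental AUC(0–τ), Cmax, Cτ and CL/F were calculated; actual dose had to be within 10% of nominal. Log-transformed mixed-effect ANOVA gave geometric LS mean ratios (90% CI) versus historical healthy adults on FPV 1400 mg BID (n=190) or FPV/RTV 700/100 mg BID (n=159).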

[2] = Safety: adverse events, laboratory abnormalities, growth; type: in vivo, HIV-1–infected children; conditions: for subjects with at least 1 drug-related AE: 2- to <6-year olds (FPV/RTV 2/19; FPV 12/20); for change in median height and weight Z scores: week 48; for subjects with an AE leading to permanent discontinuation of study drug and withdrawal from the study: whole treatment group; for subjects reporting AEs: whole treatment group (FPV 19/20; FPV/RTV 83/89); for subjects with at least 1 drug-related grade 2–4 AE: whole treatment group (FPV/RTV 10/89; FPV 2/20)
In short: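 AEs, growth parameters, hematology and clinical chemistry including a lipid panel were assessed every 4–12 weeks, with follow-up 4 weeks after withdrawal. Severity was graded by the DAIDS Toxicity Table (2004). All study drug was stopped for grade 3/4 AE or toxicity unless clearly unrelated.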

[3] = system: HIV-1; assay: Antiviral response: plasma HIV-1 RNA <400 copies/mL, ITT; type: in vivo, HIV-1–infected children
In short: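 Children aged 2–18 years received twice-daily FPV ± RTV plus 2 or 3 active NRTIs, with plasma HIV-1 RNA measured every 4–12 weeks. The ITT (exposed) population was all subjects with ≥1 documented dose. In the snapshot analysis, response at each visit was taken from the last HIV-1 RNA within the visit window. Missing data counted as nonresponse, as did switching or adding background ART, unless toxicity-driven before week 2.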

[4] = system: CD4+ cell; assay: CD4+ cell response; type: in vivo, HIV-1–infected children; conditions: week 48; for median CD4+ cell count change from baseline / median percentage CD4+ cell count change from baseline: whole treatment group
In short: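 Lymphocyte subsets were monitored every 4–12 weeks in children given twice-daily FPV ± RTV with an NRTI background, with visits at weeks 2, 4, 8, 12, 16, 24, 36 and 48. CD4+ cell count and CD4+ percentage at week 48 were expressed as change from baseline and summarized as medians.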

[5] = study APV20003, cited from earlier work
[6] = system: HIV; conditions: once-daily, cited from earlier work
[7] = system: HIV; conditions: mostly PI-experienced, aged 6 to 17 years; time to loss of virologic response; cited from earlier work
[8] = system: HIV-1; conditions: ITT (missing = failure), cited from earlier work
[9] = 2- to <6-year olds (FPV 10/20, all grade 1; FPV/RTV 1/19, grade 2)

- plasma amprenavir exposures compared with 1400 mg twice-daily in adults ([1]; 30 mg/kg twice-daily, 2- to <6-year olds): higher
- samples with undetectable plasma FPV prodrug concentrations ([1]; plasma): 98%
Compound: CC(C)CN(C[C@@H](OP(=O)(O)O)[C@H](Cc1ccccc1)NC(=O)O[C@H]1CCOC1)S(=O)(=O)c1ccc(N)cc1 [FPV, Fosamprenavir]
- incidence of drug-related vomiting [2, 9]: 50%
- subjects with at least 1 drug-related AE [2]: 60%
- grade 3/4 hypertriglyceridemia, raised total cholesterol or raised low density lipoprotein cholesterol ([2]; FPV group): no grade 3/4 reports
- change in median height and weight Z scores [2]: Small increases
- subjects with an AE leading to permanent discontinuation of study drug and withdrawal from the study [2]: none
- subjects reporting AEs [2]: 95%
- subjects with at least 1 drug-related grade 2–4 AE [2]: 10%
- subjects with HIV-1 RNA <400 copies/mL at week 48 ([3]; FPV treatment group (PI-naïve, 2 to <6 yr), snapshot analysis): 60%
- median CD4+ cell count change from baseline [4]: 340 cells/mm^3
- median percentage CD4+ cell count change from baseline [4]: 8%
- APV exposures compared with adults receiving FPV/RTV 1400/200 mg QD ([5]; 6- to 18-year-old children, 30/6 mg/kg QD): comparable

- plasma RTV Cτ ([1]; RTV 3 mg/kg BID in combination with FPV, across the age groups): higher
Compound: CC(C)c1nc(CN(C)C(=O)N[C@H](C(=O)N[C@@H](Cc2ccccc2)C[C@H](O)[C@H](Cc2ccccc2)NC(=O)OCc2cncs2)C(C)C)cs1 [RTV, ritonavir]

Compound: COC(=O)N[C@H](C(=O)N[C@@H](Cc1ccccc1)[C@@H](O)CN(Cc1ccc(-c2ccccn2)cc1)NC(=O)[C@@H](NC(=O)OC)C(C)(C)C)C(C)(C)C [RTV-boosted atazanavir, atazanavir]
- response rate for HIV RNA <400 copies/mL at week 48 ([6]; ART-experienced 6- to <18-year olds (8/25)): 32%
- response rate for HIV RNA <400 copies/mL at week 48 ([6]; ART-naïve 6- to <18-year olds (14/16)): 88%

Compound: CC(C)CN(C[C@@H](O)[C@H](Cc1ccccc1)NC(=O)O[C@H]1CO[C@H]2OCC[C@H]21)S(=O)(=O)c1ccc(N)cc1 [RTV-boosted darunavir, darunavir]
- children achieving a viral load of <400 copies/mL at week 48 [7]: 59%

- APV AUC(0–τ) and Cmax compared with adults receiving FPV/RTV 700/100 mg BID ([1]; FPV/RTV 15/3 mg/kg BID, 6- to <12-year olds and 12- to 18-year olds): lower
- higher plasma APV AUC(0–τ), Cmax and Cτ values than historical adults receiving FPV/RTV 700/100 mg BID ([1]; FPV/RTV 23/3 mg/kg BID, 2- to <6-year olds): approximately 50%
- plasma APV exposures compared with the historical adult population ([1]; FPV/RTV 700/100 mg BID, 12- to 18-year-old subjects ≥39 kg): similar
Compound: fosamprenavir/ritonavir [FPV/RTV]
- incidence of drug-related vomiting [2, 9]: 5%
- subjects with at least 1 drug-related AE [2]: 11%
- incidence of drug-related vomiting ([2]; 6- to <12-year olds (9/30; 7 grade 1 and 2 grade 2)): 30%
- subjects with drug-related AEs ([2]; 6- to <12-year olds (13/30)): 43%
- AEs leading to permanent discontinuation of study drug ([2]; 6- to <12-year olds (hypertriglyceridemia)): 1
- incidence of drug-related vomiting ([2]; 12- to 18-year olds (3/40, all grade 1)): 8%
- subjects with drug-related AEs ([2]; 12- to 18-year olds (15/40)): 38%
- AEs leading to permanent discontinuation of study drug ([2]; 12- to 18-year olds (adverse drug reaction and pyelonephritis)): 2
- grade 3/4 hypertriglyceridemia ([2]; FPV/RTV group): no reports
- grade 2–4 diarrhea ([2]; FPV/RTV group (2/89)): 2%
- grade 3 increases in total cholesterol ([2]; FPV/RTV group (2 subjects)): 5%
- grade 2–4 vomiting ([2]; FPV/RTV group (3/89)): 3%
- grade 3 increases in low density lipoprotein cholesterol ([2]; FPV/RTV group (4 subjects)): 9%
- drug-related nausea ([2]; adolescent group (6/40)): 15%
- drug-related diarrhea ([2]; adolescent group (7/40)): 18%
- change in median height and weight Z scores [2]: Small increases
- subjects with an AE leading to permanent discontinuation of study drug and withdrawal from the study [2]: Four
- subjects reporting AEs [2]: 93%
- subjects with at least 1 drug-related grade 2–4 AE [2]: 11%
- subjects with HIV-1 RNA <400 copies/mL at week 48 ([3]; 2- to <6-year olds (14/19)): 74%
- subjects with HIV-1 RNA <400 copies/mL at week 48 ([3]; 6- to <12-year-old (16/30)): 53%
- subjects with HIV-1 RNA <400 copies/mL at week 48 ([3]; 12- to 18-year-old (25/40)): 63%
- subjects with HIV-1 RNA <400 copies/mL at week 48 ([3]; ART-naïve subjects, snapshot analysis): 83%
- subjects with HIV-1 RNA <400 copies/mL at week 48 ([3]; PI-experienced subjects, snapshot analysis): 48%
- subjects with HIV-1 RNA <400 copies/mL at week 48 ([3]; PI-naïve/NRTI-experienced subjects, snapshot analysis): 65%
- subjects with HIV-1 RNA <400 copies/mL at week 48 ([3]; range across age groups, intent-to-treat [exposed], snapshot analysis): 53–74%
- median CD4+ cell count change ([4]; 2- to <6-year olds): 174 cells/mm^3
- percentage CD4+ cell count change ([4]; 2- to <6-year olds): 10%
- median CD4+ cell count change ([4]; 6- to <12-year olds): 210 cells/mm^3
- percentage CD4+ cell count change ([4]; 6- to <12-year olds): 7%
- median CD4+ cell count change ([4]; 12- to 18-year olds): 140 cells/mm^3
- percentage CD4+ cell count change ([4]; 12- to 18-year olds): 7%
- median CD4+ cell count change from baseline [4]: 190 cells/mm^3
- median percentage CD4+ cell count change from baseline [4]: 8%
- lower APV exposure than adults receiving FPV/RTV 1400/200 mg QD ([5]; 2- to <6-year-old children, FPV/RTV 30/6 mg/kg QD): ~ 28%

Compound: lopinavir (LPV)/RTV [LPV/RTV]
- subjects with HIV-1 RNA <400 copies/mL after 48 weeks ([8]; ART-naïve): 88%
- subjects with HIV-1 RNA <400 copies/mL after 48 weeks ([8]; PI-experienced/NRTI-experienced): 58%
- subjects with HIV-1 RNA <400 copies/mL after 48 weeks ([8]; PI-naïve/NRTI-experienced): 84%
